# Reference: ChEMBL document CHEMBL5154945, “Discovery and Optimization of Pyrrolopyrimidine Derivatives as Selective Disruptors of the Perinucleolar Compartment, a Marker of Tumor Progression toward Metastasis” (J Med Chem, 2022)
# Activity calls are given as the source filed them. The rule behind the calls is not given here.
# How the values were obtained:
# [1] = tested on: HCT-15; assay: Anticancer activity against human HCT-15 cells assessed as cell growth inhibition; assay type: functional, cell-based; settings: dose 1-100 µM, DDE = dose-dependent effect
# [2] = tested on: K562; assay: Anticancer activity against human K562 cells assessed as cell growth inhibition; assay type: functional, cell-based; settings: dose 1-100 µM, DDE = dose-dependent effect
# [3] = mouse, in vivo, ip, 50 mg/kg, 48 h
# [4] = tested on: SNB-19; assay: Anticancer activity against human SNB-19 cells assessed as cell growth inhibition; assay type: functional, cell-based; settings: dose 1-100 µM, DDE = dose-dependent effect
# [5] = biological target: Alpha-2B adrenergic receptor (Homo sapiens) (UniProt P18089); assay: Binding affinity to alpha2B receptor (unknown origin) at 10000 nM by radioligand displacement assay relative to control
# [6] = tested on: MDA-MB-435; assay: Anticancer activity against human MDA-MB-435 cells assessed as cell growth inhibition; assay type: functional, cell-based; settings: dose 1-100 µM, DDE = dose-dependent effect
# [7] = mouse, in vivo, ip, 50 mg/kg, 0.5 h
# [8] = tested on: UACC-257; assay: Anticancer activity against human UACC-257 cells assessed as cell growth inhibition; assay type: functional, cell-based; settings: dose 1-100 µM, DDE = dose-dependent effect
# [9] = biological target: Muscarinic acetylcholine receptor M4 (Homo sapiens) (UniProt P08173); assay: Binding affinity to M4 receptor (unknown origin) at 10000 nM by radioligand displacement assay relative to control
# [10] = tested on: NCI-H226; assay: Anticancer activity against human NCI-H226 cells assessed as cell growth inhibition; assay type: functional, cell-based; settings: dose 1-100 µM, DDE = dose-dependent effect
# [11] = tested on: OVCAR-5; assay: Anticancer activity against human OVCAR-5 cells assessed as cell growth inhibition; assay type: functional, cell-based; settings: dose 1-100 µM, DDE = dose-dependent effect
# [12] = tested on: 786-0; assay: Anticancer activity against human 786-0 cells assessed as cell growth inhibition; assay type: functional, cell-based; settings: dose 1-100 µM, DDE = dose-dependent effect
# [13] = biological target: Alpha-1B adrenergic receptor (Homo sapiens) (UniProt P35368); assay: Binding affinity to alpha1B receptor (unknown origin) at 10000 nM by radioligand displacement assay relative to control
# [14] = tested on: PC-3M; assay: Antiproliferative activity against human PC-3M cells expressing PTB/GFP fusion protein assessed as disruption of RNA synthesis marker RP-194 at 1 uM and measured after 1 hr by DAPI staining based immunofluorescence microscopy; assay type: functional, cell-based
# In short: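 50,000 PC3M cells on chamber slides were treated with 1 μM compound for 1 h at 37 °C, then fixed in 4% paraformaldehyde for 15 min, permeabilized with 0.3% Triton X-100 and blocked in 3% BSA. Primary antibodies were anti-RPA194 (1:200) and anti-NOPP140 (1:100), overnight at 4 °C, followed by secondary antibodies and DAPI mounting. Confocal images at 63×, three images of about 200 cells per group; counts of bright objects were normalized to DAPI-stained nuclei.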
# [15] = biological target: Muscarinic acetylcholine receptor M3 (Homo sapiens) (UniProt P20309); assay: Binding affinity to M3 receptor (unknown origin) at 10000 nM by radioligand displacement assay relative to control
# [16] = tested on: PC-3; assay: Anticancer activity against human PC-3 cells assessed as cell growth inhibition; assay type: functional, cell-based; settings: dose 1-100 µM, DDE = dose-dependent effect
# [17] = tested on: SN12C; assay: Anticancer activity against human SN12C cells assessed as cell growth inhibition; assay type: functional, cell-based; settings: dose 1-100 µM, DDE = dose-dependent effect
# [18] = AUC (0 to 48 hrs) in female BALB/c mouse at 25 mg/kg, ip at 48 hrs by LC-MS/MS analysis; assay type: ADME, organism-based; design: time 48 hrs, dose 25 mg/kg, route ip; settings: in vivo
# In short: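 Fed female BALB/c mice, about 6–8 weeks old and 25–30 g, received a single IP dose. The vehicle was 5-10% NMP + 20% PEG400 + 70-75% (25% HP-β-CD in water), with the drug at 2.5/0.5 mg/mL. Blood was taken by retro-orbital puncture under isoflurane into K2EDTA tubes, 3 mice per time point, over 48 h. Plasma was prepared at 2000 g, 5 min, 4 °C, and measured by LC/MS/MS.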
# [19] = Cmax in female BALB/c mouse at 25 mg/kg, ip at 30 min by L-MS/MS analysis; assay type: ADME, organism-based; design: dose 25 mg/kg, time 30 min, route ip; settings: in vivo, 0.5 h
# In short: (§1)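 Fed female BALB/c mice, about 6–8 weeks old and 25–30 g, received a single IP dose of 5 or 25 mpk in NMP/PEG400/HP-β-CD aqueous vehicle (0.5 mg/mL for the 5 mpk dose). Three mice per time point were sampled up to 48 h by retro-orbital bleed under isoflurane into K2EDTA. Plasma was spun at 2000 g, 4 °C, frozen at -80 °C, and assayed by LC/MS/MS.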
# [20] = biological target: 5-hydroxytryptamine receptor 2C (Homo sapiens) (UniProt P28335); assay: Binding affinity to 5-HT2C receptor (unknown origin) at 10000 nM by radioligand displacement assay relative to control
# [21] = tested on: SK-OV-3; assay: Anticancer activity against human SK-OV-3 cells assessed as cell growth inhibition; assay type: functional, cell-based; settings: dose 1-100 µM, DDE = dose-dependent effect
# [22] = tested on: U-251; assay: Anticancer activity against human U-251 cells assessed as cell growth inhibition; assay type: functional, cell-based; settings: dose 1-100 µM, DDE = dose-dependent effect
# [23] = tested on: MCF7; assay: Anticancer activity against human MCF7 cells assessed as cell growth inhibition; assay type: functional, cell-based; settings: dose 1-100 µM, DDE = dose-dependent effect
# [24] = biological target: 5-hydroxytryptamine receptor 1D (Homo sapiens) (UniProt P28221); assay: Binding affinity to 5-HT1D receptor (unknown origin) at 10000 nM by radioligand displacement assay relative to control
# [25] = Tmax in female BALB/c mouse at 5 mg/kg, ip and measured upto 48 hrs by LC-MS/MS analysis; assay type: ADME, organism-based; settings: in vivo; in short: as §1
# [26] = tested on: M14; assay: Anticancer activity against human M14 cells assessed as cell growth inhibition; assay type: functional, cell-based; settings: dose 1-100 µM, DDE = dose-dependent effect
# [27] = tested on: SF-268; assay: Anticancer activity against human SF-268 cells assessed as cell growth inhibition; assay type: functional, cell-based; settings: dose 1-100 µM, DDE = dose-dependent effect
# [28] = biological target: Alpha-1A adrenergic receptor (Homo sapiens) (UniProt P35348); assay: Binding affinity to alpha1A receptor (unknown origin) at 10000 nM by radioligand displacement assay relative to control
# [29] = tested on: BT-549; assay: Anticancer activity against human BT-549 cells assessed as cell growth inhibition; assay type: functional, cell-based; settings: dose 1-100 µM, DDE = dose-dependent effect
# [30] = tested on: ACHN; assay: Anticancer activity against human ACHN cells assessed as cell growth inhibition; assay type: functional, cell-based; settings: dose 1-100 µM, DDE = dose-dependent effect
# [31] = tested on: NCI/ADR-RES; assay: Anticancer activity against human NCI/ADR-RES cells assessed as cell growth inhibition; assay type: functional, cell-based; settings: dose 1-100 µM, DDE = dose-dependent effect
# [32] = tested on: MDA-MB-468; assay: Anticancer activity against human MDA-MB-468 cells assessed as cell growth inhibition; assay type: functional, cell-based; settings: dose 1-100 µM, DDE = dose-dependent effect
# [33] = tested on: COLO 205; assay: Anticancer activity against human COLO 205 cells assessed as cell growth inhibition; assay type: functional, cell-based; settings: dose 1-100 µM, DDE = dose-dependent effect
# [34] = Tmax in female BALB/c mouse at 25 mg/kg, ip and measured upto 48 hrs by LC-MS/MS analysis; assay type: ADME, organism-based; settings: in vivo; in short: as §1
# [35] = tested on: NCI-H322M; assay: Anticancer activity against human NCI-H322M cells assessed as cell growth inhibition; assay type: functional, cell-based; settings: dose 1-100 µM, DDE = dose-dependent effect
# [36] = tested on: SW-620; assay: Anticancer activity against human SW-620 cells assessed as cell growth inhibition; assay type: functional, cell-based; settings: dose 1-100 µM, DDE = dose-dependent effect
# [37] = biological target: D(1A) dopamine receptor (Homo sapiens) (UniProt P21728); assay: Binding affinity to D1 receptor (unknown origin) at 10000 nM by radioligand displacement assay relative to control
# [38] = biological target: Sigma intracellular receptor 2 (Homo sapiens, UniProt Q5BJF2); assay: Binding affinity to sigma2 receptor (unknown origin) by radioligand displacement assay
# [39] = tested on: SNB-75; assay: Anticancer activity against human SNB-75 cells assessed as cell growth inhibition; assay type: functional, cell-based; settings: dose 1-100 µM, DDE = dose-dependent effect
# [40] = tested on: KM12; assay: Anticancer activity against human KM12 cells assessed as cell growth inhibition; assay type: functional, cell-based; settings: dose 1-100 µM, DDE = dose-dependent effect
# [41] = tested on: DU-145; assay: Anticancer activity against human DU-145 cells assessed as cell growth inhibition; assay type: functional, cell-based; settings: dose 1-100 µM, DDE = dose-dependent effect
# Sequence of Alpha-2B adrenergic receptor (Homo sapiens) (P18089 whole entry): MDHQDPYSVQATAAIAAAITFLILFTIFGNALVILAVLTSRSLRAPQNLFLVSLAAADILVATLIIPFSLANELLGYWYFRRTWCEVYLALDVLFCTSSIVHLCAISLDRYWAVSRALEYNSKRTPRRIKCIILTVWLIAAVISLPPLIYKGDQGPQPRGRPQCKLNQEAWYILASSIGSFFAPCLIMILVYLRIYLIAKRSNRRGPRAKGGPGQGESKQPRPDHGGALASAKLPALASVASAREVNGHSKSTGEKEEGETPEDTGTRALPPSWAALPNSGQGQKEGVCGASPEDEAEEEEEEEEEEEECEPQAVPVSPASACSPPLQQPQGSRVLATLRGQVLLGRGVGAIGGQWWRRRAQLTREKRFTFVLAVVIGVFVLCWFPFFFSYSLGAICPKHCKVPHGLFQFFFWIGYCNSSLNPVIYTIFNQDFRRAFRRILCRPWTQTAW
# Sequence of 5-hydroxytryptamine receptor 2C (Homo sapiens) (P28335 whole entry): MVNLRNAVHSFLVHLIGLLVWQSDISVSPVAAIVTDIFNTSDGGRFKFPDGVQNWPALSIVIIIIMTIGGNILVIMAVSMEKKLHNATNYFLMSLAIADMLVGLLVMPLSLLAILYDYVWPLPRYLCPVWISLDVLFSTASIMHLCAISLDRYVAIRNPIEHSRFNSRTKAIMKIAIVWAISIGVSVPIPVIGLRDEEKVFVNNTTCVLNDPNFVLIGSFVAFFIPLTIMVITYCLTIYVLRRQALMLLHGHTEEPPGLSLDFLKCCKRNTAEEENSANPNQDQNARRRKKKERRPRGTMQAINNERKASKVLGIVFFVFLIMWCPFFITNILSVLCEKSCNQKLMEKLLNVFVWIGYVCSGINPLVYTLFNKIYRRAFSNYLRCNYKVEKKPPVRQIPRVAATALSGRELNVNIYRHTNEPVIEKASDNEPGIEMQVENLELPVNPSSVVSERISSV
# Sequence of Alpha-1A adrenergic receptor (Homo sapiens) (P35348 whole entry): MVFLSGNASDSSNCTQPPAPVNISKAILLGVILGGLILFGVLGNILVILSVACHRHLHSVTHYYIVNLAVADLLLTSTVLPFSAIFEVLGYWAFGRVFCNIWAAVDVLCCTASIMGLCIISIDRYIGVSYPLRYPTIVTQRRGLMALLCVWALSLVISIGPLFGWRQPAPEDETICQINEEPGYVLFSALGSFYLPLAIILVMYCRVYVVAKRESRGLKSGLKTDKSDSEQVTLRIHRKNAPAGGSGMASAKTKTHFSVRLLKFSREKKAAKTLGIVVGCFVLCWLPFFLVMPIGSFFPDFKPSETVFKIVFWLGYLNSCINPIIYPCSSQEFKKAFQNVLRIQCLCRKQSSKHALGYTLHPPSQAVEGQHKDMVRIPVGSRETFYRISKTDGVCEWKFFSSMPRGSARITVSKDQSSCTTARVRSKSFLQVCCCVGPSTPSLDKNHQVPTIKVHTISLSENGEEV
# Sequence of Muscarinic acetylcholine receptor M3 (Homo sapiens) (P20309 whole entry, looked up): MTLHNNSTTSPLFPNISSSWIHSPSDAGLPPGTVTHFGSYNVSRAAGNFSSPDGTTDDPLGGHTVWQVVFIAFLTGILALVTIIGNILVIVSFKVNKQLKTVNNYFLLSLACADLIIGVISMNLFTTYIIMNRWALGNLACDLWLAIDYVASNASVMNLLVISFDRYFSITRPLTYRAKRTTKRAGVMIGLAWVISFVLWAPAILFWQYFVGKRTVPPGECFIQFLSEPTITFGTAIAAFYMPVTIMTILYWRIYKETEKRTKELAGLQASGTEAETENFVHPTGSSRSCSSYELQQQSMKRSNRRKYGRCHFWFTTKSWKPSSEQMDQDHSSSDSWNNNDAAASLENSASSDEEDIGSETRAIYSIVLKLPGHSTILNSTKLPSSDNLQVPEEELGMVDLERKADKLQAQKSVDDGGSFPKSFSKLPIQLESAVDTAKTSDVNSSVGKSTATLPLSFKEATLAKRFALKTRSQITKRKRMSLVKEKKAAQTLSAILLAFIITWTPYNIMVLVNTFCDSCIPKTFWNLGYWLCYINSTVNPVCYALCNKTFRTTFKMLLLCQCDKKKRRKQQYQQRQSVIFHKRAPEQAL
# Sequence of Alpha-1B adrenergic receptor (Homo sapiens) (P35368 whole entry, the tested form may be a part): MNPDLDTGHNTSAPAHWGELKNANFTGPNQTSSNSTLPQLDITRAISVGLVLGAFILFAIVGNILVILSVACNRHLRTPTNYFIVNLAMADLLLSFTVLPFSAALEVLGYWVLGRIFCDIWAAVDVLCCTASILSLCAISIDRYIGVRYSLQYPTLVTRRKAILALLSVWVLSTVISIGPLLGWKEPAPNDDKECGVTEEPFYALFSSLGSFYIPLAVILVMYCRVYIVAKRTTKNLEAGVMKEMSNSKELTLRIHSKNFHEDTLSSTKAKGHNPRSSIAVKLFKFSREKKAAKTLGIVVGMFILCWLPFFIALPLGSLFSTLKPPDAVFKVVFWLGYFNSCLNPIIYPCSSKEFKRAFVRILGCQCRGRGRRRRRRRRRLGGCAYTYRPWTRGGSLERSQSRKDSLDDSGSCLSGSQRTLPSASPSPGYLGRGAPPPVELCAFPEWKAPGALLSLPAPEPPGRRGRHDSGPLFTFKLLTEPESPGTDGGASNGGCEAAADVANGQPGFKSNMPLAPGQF
# Sequence of Muscarinic acetylcholine receptor M4 (Homo sapiens) (P08173 whole entry): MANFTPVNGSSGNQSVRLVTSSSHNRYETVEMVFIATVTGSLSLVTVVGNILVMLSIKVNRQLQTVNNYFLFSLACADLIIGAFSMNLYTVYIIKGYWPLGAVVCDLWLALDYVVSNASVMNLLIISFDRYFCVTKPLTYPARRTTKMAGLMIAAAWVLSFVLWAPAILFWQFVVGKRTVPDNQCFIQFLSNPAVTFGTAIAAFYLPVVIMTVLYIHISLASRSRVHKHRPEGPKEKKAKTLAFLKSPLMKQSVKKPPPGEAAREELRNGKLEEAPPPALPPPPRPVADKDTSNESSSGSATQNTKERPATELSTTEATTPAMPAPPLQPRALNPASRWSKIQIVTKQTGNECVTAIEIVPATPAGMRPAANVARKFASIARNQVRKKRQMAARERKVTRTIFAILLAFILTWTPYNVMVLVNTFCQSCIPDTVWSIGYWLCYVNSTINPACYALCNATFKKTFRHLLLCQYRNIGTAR
# Sequence of 5-hydroxytryptamine receptor 1D (Homo sapiens) (P28221 whole entry): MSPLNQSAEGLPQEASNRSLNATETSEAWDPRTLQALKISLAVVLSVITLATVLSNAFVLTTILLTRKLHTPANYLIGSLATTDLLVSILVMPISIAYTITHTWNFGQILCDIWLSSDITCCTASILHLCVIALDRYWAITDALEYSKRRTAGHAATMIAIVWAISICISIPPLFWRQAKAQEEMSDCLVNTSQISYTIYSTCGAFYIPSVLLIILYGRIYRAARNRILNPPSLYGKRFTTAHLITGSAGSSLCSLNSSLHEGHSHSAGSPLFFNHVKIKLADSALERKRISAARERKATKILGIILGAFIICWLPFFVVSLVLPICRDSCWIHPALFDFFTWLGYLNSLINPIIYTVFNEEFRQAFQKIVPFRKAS
# Sequence of D(1A) dopamine receptor (Homo sapiens) (P21728 whole entry): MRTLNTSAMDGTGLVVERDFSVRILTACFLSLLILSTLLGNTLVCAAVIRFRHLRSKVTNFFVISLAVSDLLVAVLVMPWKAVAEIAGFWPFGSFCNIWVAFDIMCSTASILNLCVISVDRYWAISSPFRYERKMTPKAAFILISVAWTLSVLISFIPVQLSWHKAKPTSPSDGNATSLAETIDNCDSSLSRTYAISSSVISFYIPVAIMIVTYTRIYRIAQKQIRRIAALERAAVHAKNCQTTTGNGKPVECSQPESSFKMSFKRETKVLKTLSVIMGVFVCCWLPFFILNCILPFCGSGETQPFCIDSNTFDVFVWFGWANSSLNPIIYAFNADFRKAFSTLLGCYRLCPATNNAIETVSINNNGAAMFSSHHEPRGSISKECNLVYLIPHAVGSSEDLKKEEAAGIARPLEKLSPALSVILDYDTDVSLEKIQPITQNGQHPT
# Sequence of Sigma intracellular receptor 2 (Q5BJF2 whole entry): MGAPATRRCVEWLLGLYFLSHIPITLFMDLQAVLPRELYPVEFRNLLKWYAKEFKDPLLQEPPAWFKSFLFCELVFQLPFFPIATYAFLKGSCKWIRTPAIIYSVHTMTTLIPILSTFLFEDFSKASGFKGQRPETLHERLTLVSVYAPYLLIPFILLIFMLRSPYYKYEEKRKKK
structure (smiles),measurement,setting,value
N=c1c2c(-c3ccccc3)c(-c3ccccc3)n(Cc3ccccc3)c2ncn1[C@H]1CC[C@H](O)CC1 [ML-246],Activity,[1],Dde
same,Activity,[2],Dde
same,Tmax,[3],30 min
same,Activity,[4],Dde
same,Activity,[5],< 50%
same,Activity,[6],Dde
same,Cmax,[7],20.3 µM
same,Activity,[8],Dde
same,Activity,[9],< 50%
same,Activity,[10],Dde
same,Activity,[11],Dde
same,Activity,[12],Dde
same,Activity,[13],< 50%
same,Activity,[14],Active
same,Activity,[15],< 50%
same,Activity,[16],Dde
same,Activity,[17],Dde
same,AUC,[18],57.64 µM·h
same,Cmax,[19],6.17 µM
same,Activity,[20],< 50%
same,Activity,[21],Dde
same,Activity,[22],Dde
same,Activity,[23],Dde
same,Activity,[24],< 50%
same,Tmax,[25],15 min
same,Activity,[26],Dde
same,Activity,[27],Dde
same,Activity,[28],< 50%
same,Activity,[29],Dde
same,Activity,[30],Dde
same,Activity,[31],Dde
same,Activity,[32],Dde
same,Activity,[33],Dde
same,Tmax,[34],30 min
same,Activity,[35],Dde
same,Activity,[36],Dde
same,Activity,[37],< 50%
same,Ki,[38],244 nM
same,Activity,[39],Dde
same,Activity,[40],Dde
same,Activity,[41],Dde
